Assay results published in ChEMBL document CHEMBL1126142, “Potential antitumor agents. 64. Synthesis and antitumor evaluation of dibenzo[1,4]dioxin-1-carboxamides: a new class of weakly binding DNA-intercalating agents” (J Med Chem, 1992).
Activity calls are given as the source filed them. No cut-off for these calls is given here.

Assays:
[1] = Lipophilicity (Rm); format: physicochemical; conditions: AMSA internal standard
Procedure, shortened: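 Relative lipophilicity (Rm) was determined chromatographically using 4'-(9-acridinylamino)methanesulfonanilide (AMSA) as internal standard.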

[2] = Cytotoxicity measured on wild-type P388 murine leukemia cells; format: functional, cell-based; conditions: Mus musculus
Procedure, shortened: (§1)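 A 96-well plate growth-inhibition assay in culture was run with full dose-response curves. IC50 was the drug concentration (μM) reducing cell growth to 50% of untreated controls. Values are means of three determinations. The P388/AMSA subline carries a structurally altered topoisomerase II.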

[3] = tested on: P388; assay: In vivo percentage increase in lifespan with compound after treating wild-type P388 murine leukemia cells with optimal dose; Not active; format: functional, organism-based; conditions: Mus musculus
[4] = tested on: Nucleic Acid; assay: Binding constant to poly[d(A-T)] by displacement of ethidium bromide; format: nucleic-acid assay
[5] = In vivo optimal dose administered intraperitoneally to wild-type P388 murine leukemia cells; format: functional, Mus musculus
Procedure, shortened: (§2)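 Mice received 10^6 tumor cells intraperitoneally. After 24 h, drug was given ip as a solution in 0.1 mL 30% v/v EtOH/water on days 1, 5 and 9. The optimal dose is expressed as mg/kg per day. Groups were 6 mice, with tests in duplicate.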

[6] = In vivo the optimal dose administered intraperitoneally to wild-type P388 murine leukemia cells; format: functional, Mus musculus; procedure, shortened: as §2
[7] = tested on: P388; assay: Inhibitory activity against mutant murine leukemia cell line P388/AMSA; format: functional, cell-based; conditions: Mus musculus; procedure, shortened: as §1
[8] = Percentage increase in lifespan with compound after treating wild-type P388 murine leukemia cells with optimal dose; format: functional, Mus musculus
Procedure, shortened: (§3)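 Mice bearing wild-type P388 leukemia, 10^6 cells inoculated intraperitoneally; drug given ip in 0.1 mL 30% v/v EtOH/water on days 1, 5 and 9, starting 24 h after inoculation. ILS = percentage increase in lifespan of treated over untreated tumor-bearing mice at the optimal dose (mg/kg per day); >20% counted significant. Groups of 6 mice, tests in duplicate.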

[9] = tested on: P388; assay: Inhibitory activity against P388 murine leukemia cell which is topoisomerase II enzyme and resistant to classical topo II Inhibitors; format: functional, cell-based; conditions: Mus musculus; procedure, shortened: as §1
[10] = In vivo percentage increase in lifespan with compound after treating wild-type P388 murine leukemia cells with optimal dose; format: functional, Mus musculus; procedure, shortened: as §3

Row | SMILES | Rm [1] | IC50 [2] [nM] | ILS [3] | Log K [4] | OD [5] [mg/kg] | OD [6] [mg/kg] | IC50 [7] [nM] | ILS [8] [%] | IC50 [9] [nM] | ILS [10] [%]
1 | CN(C)CCCCNC(=O)c1cccc2c1Oc1ccccc1O2 | 0.13 | > 20000 | inactive | 4.9 | 150 | – | – | – | – | –
2 | Cc1ccc2c(c1)Oc1cccc(C(=O)NCCN(C)C)c1O2 | 0.2 | 3300 | inactive | 5.11 | – | 45 | – | – | – | –
3 | CN(C)CCNC(=O)c1ccc2c(c1)Oc1ccccc1O2 | 0.11 | 5800 | inactive | 4.84 | – | 150 | – | – | – | –
4 | CN(C)CCNC(=O)c1cccc2c1Oc1c(cccc1[N+](=O)[O-])O2 | -0.28 | 32 | inactive | 5.11 | – | 20 | 450 | – | – | –
5 | CN(C)CCNC(=O)c1cccc2c1Oc1cc([N+](=O)[O-])ccc1O2 | -0.14 | 3700 | – | 5.64 | – | 150 | – | 96 | – | –
6 | Cc1cccc2c1Oc1c(cccc1C(=O)NCCN(C)C)O2 | 0.09 | 250 | – | 5.28 | – | 100 | 7700 | 144 | – | –
7 | CN(C)CCNC(=O)c1ccc2c(c1)Oc1ccc(C(=O)NCCN(C)C)cc1O2 | -1.21 | > 10000 | inactive | 6.81 | – | 225 | – | – | – | –
8 | CN(C)CCNC(=O)c1cccc2c1Oc1cccc([N+](=O)[O-])c1O2 | -0.2 | 2500 | inactive | 5.06 | – | 150 | – | – | – | –
9 | CN(C)CCNC(=O)c1cccc2c1Oc1c(cccc1C(=O)NCCN(C)C)O2 | -0.68 | 720 | inactive | 4.48 | – | 100 | – | – | – | –
10 | CN(C)CCNC(=O)c1cccc2c1Oc1ccc(Cl)cc1O2 | 0.1 | 1600 | inactive | 5.11 | – | 100 | – | – | – | –
11 | CN(C)CCNC(=O)c1cccc2c1Oc1ncccc1O2 | -0.38 | 830 | inactive | – | – | 65 | – | – | 930 | –
12 | CN(C)CCNC(=O)c1cccc2c1Oc1c(Br)cccc1O2 | -0.01 | 210 | – | 5.23 | – | 100 | 730 | 154 | – | –
13 | CN(C)CCNC(=O)c1cccc2c1Oc1ccccc1O2 | 0.01 | 3000 | – | 5.05 | 150 | – | 1800 | – | – | 76
14 | CN(C)CCNC(=O)c1cccc2c1Oc1ccc(Br)cc1O2 | 0.18 | 1900 | inactive | 5.34 | – | 100 | – | – | – | –
15 | CN(C)CCNC(=O)c1cccc2c1Oc1cc(Br)ccc1O2 | 0.18 | 3000 | inactive | 5.35 | – | 150 | – | – | – | –
16 | CN(C)CCNC(=O)c1cc([N+](=O)[O-])cc2c1Oc1ccccc1O2 | -0.16 | 1700 | inactive | 5.37 | – | 225 | – | – | – | –
17 | Cc1cccc2c1Oc1cccc(C(=O)NCCN(C)C)c1O2 | 0.14 | 2100 | inactive | 5.26 | – | 45 | – | – | – | –
18 | CN(C)CCNC(=O)c1cccc2c1Oc1cc(Cl)c(Cl)cc1O2 | 0.25 | 5130 | inactive | – | – | 150 | – | – | 830 | –
19 | COc1cccc2c1Oc1c(cccc1C(=O)NCCN(C)C)O2 | -0.02 | 380 | – | 5.55 | – | 45 | 520 | 45 | – | –
20 | CN(C)CCNC(=O)c1cccc2c1Oc1ccc([N+](=O)[O-])cc1O2 | -0.14 | 6000 | – | 5.64 | – | 150 | – | 96 | – | –
21 | CN(C)CCNC(=O)c1cccc2c1Oc1c(Cl)cccc1O2 | -0.01 | 230 | – | 5.48 | – | 100 | 2600 | 106 | – | –
22 | CN(C)CCNC(=O)c1cccc2c1Oc1cccc(Cl)c1O2 | 0.21 | 1300 | inactive | 5.15 | – | 100 | – | – | – | –
23 | CN(C)CCNC(=O)c1cccc2c1Oc1cccnc1O2 | -0.49 | 8000 | inactive | 4.73 | – | 100 | – | – | – | –
24 | COc1cccc2c1Oc1cccc(C(=O)NCCN(C)C)c1O2 | -0.19 | 1600 | inactive | 5.18 | – | 100 | – | – | – | –
